Results published in PMC5189635 (ChemMedChem, 2016).
≈ marks a conversion by molar mass, not a printed value. Like-named read-outs stand apart in the source and are kept apart here. Marks after values point to notes of the source that are not given here.

Legend:
E. coli C291-b1 = experiment: MIC, E. coli C291-b1; assay type: cell-based
Klebisiella spp. = experiment: MIC, Klebisiella spp.; assay type: cell-based
K. pneumoniae BARB 105 = experiment: MIC, K. pneumoniae BARB 105; assay type: cell-based
[1] = system: P. aeruginosa T15464 (MDR); experiment: MIC, P. aeruginosa T15464; assay type: cell-based
A. baumanii ATCC9955 = experiment: MIC, A. baumanii ATCC9955; assay type: cell-based
S. typhimurium SL1344 = experiment: MIC, S. typhimurium SL1344; assay type: cell-based
E. coli NR698 = experiment: Bacteriostatic effect; assay type: cell-based; details: Addition None
E. coli MC4100 = experiment: Bacteriostatic effect; assay type: cell-based
[2] = system: Shigella flexneri ATCC12022; experiment: Bacteriostatic effect; assay type: cell-based
Method in brief: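 Broth microdilution per CLSI guidelines: LB with 0.2% glucose, exponential-phase cells (OD600 ≈ 0.5), 2% DMSO final. Permeabilizer, where added, was PMBN 25 μg/mL or NAB7061 4 μg/mL. Incubated 24 h at 37 °C with shaking at 250 rpm. Run in triplicate in three separate experiments. MIC is the lowest concentration with no growth.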

H+-ATPase = H+-ATPase (Escherichia coli, UniProt P0ABB0+P0ABB4); experiment: In vitro ATPase activity, H+-ATPase; assay type: biochemical; details: read-out: ATPase activity IC50
SpuB ATPase = SpuB ATPase (Pseudomonas aeruginosa, UniProt Q9I6J3); experiment: In vitro ATPase activity, SpuB; assay type: biochemical; details: read-out: ATPase activity IC50
PaSecA = PaSecA (Pseudomonas aeruginosa, UniProt Q9LCT3); details: read-out: Protein translocation IC50; PaSecA-liposomes; published RB; cited from earlier work
[3] = E. coli C291-b1, NAB7061 4 μg/mL
[4] = Klebisiella spp., Addition None
[5] = Klebisiella spp., NAB7061 4 μg/mL
[6] = K. pneumoniae BARB 105, NAB7061 4 μg/mL
[7] = K. pneumoniae BARB 105, PMBN 25 μg/mL
[8] = P. aeruginosa T15464 (MDR), NAB7061 4 μg/mL
[9] = P. aeruginosa T15464 (MDR), PMBN 3 μg/mL
[10] = Pseudomonas aeruginosa, read-out: MIC100
[11] = A. baumanii ATCC9955, NAB7061 4 μg/mL
[12] = A. baumanii ATCC9955, PMBN 25 μg/mL
[13] = Acinetobacter baumannii, ATCC9955
[14] = S. typhimurium SL1344, NAB7061 4 μg/mL
[15] = S. typhimurium SL1344, PMBN 25 μg/mL
[16] = Salmonella enterica, TYPHIMURIUM
[17] = Klebisiella spp., PMBN 25 μg/mL

H+-ATPase, sequence (P0ABB0 whole entry): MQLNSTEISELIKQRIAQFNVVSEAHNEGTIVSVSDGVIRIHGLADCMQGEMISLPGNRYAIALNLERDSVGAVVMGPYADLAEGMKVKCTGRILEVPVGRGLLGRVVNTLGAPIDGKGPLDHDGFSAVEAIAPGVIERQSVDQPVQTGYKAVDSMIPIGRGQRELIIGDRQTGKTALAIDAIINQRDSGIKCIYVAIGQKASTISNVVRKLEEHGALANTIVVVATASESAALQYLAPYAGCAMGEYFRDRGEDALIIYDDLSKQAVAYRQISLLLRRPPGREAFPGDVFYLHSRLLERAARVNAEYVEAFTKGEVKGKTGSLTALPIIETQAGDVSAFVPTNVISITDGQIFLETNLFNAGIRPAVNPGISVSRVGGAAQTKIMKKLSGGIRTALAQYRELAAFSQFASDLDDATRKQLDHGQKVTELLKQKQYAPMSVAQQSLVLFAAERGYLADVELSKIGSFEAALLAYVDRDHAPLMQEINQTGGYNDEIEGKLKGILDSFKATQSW
H+-ATPase, sequence (P0ABB4 2-460): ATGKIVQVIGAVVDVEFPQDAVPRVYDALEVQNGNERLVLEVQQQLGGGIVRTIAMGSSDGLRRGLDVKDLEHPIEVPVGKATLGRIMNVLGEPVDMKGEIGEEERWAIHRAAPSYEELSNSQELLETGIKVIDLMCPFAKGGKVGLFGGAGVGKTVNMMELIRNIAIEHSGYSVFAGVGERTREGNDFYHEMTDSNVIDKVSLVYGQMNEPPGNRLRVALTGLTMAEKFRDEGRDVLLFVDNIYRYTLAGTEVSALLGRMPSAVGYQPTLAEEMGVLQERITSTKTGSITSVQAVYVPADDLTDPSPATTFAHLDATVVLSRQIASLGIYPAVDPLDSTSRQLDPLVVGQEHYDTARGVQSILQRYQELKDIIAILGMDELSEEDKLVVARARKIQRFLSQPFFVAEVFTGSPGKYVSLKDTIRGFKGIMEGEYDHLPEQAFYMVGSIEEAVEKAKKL
H+-ATPase, sequence (P0ABA6 whole entry, further chain): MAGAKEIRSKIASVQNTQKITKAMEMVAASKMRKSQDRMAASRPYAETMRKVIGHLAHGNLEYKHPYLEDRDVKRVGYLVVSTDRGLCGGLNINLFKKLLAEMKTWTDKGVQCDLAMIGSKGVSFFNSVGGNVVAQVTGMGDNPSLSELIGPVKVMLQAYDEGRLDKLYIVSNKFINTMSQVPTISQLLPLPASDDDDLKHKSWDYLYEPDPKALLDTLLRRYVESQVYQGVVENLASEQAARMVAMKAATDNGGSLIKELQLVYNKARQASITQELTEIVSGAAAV
PaSecA, sequence (Q9LCT3 whole entry): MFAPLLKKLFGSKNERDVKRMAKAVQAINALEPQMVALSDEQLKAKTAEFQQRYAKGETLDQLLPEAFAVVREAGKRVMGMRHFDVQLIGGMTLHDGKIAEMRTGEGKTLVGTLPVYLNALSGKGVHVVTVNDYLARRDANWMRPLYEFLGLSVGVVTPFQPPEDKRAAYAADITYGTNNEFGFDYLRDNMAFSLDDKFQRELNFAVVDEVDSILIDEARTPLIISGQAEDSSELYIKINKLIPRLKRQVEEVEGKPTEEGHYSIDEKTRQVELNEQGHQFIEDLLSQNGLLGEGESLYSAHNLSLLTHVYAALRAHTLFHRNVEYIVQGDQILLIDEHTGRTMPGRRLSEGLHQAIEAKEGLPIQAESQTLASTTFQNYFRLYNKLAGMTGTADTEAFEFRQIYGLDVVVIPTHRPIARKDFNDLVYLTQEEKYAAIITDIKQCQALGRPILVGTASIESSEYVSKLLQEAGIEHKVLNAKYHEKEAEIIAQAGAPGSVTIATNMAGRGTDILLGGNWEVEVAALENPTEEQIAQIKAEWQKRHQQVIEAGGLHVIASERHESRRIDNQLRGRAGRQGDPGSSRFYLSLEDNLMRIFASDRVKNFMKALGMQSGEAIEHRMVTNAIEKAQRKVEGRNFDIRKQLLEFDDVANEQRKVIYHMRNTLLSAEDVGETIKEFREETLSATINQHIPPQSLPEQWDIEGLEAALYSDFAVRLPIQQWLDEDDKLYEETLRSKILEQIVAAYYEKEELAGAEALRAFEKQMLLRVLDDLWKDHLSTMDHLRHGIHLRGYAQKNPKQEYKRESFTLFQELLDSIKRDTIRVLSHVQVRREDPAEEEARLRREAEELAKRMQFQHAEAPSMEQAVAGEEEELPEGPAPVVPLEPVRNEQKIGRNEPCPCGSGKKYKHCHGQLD

MIC [1, 10]	SMILES	MIC (E. coli C291-b1; [3])	MIC (E. coli C291-b1; E. coli C291-b1, PMBN 25 μg/mL)	MIC (Klebisiella spp.; [4])	MIC (Klebisiella spp.; [5])	MIC (K. pneumoniae BARB 105; [6])	MIC (K. pneumoniae BARB 105; [7])	MIC [1, 8]	MIC [1, 9]	MIC (A. baumanii ATCC9955; [11])	MIC (A. baumanii ATCC9955; [12])	MIC (A. baumanii ATCC9955; [13])	MIC (S. typhimurium SL1344; [14])	MIC (S. typhimurium SL1344; [15])	MIC (S. typhimurium SL1344; [16])	MIC (Klebisiella spp.; [17])	further results
> 1000 µg/mL	CC1(C)S[C@@H]2[C@H](NC(=O)C(C(=O)O)c3ccccc3)C(=O)N2[C@H]1C(=O)O (stereo partly shown) [Carbenicillin]	>1,000 μg/mL	>1,000 μg/mL	>1,250 μg/mL	>1,250 μg/mL	>1,000 μg/mL	>1,000 μg/mL	>1,000 μg/mL	>1,000 μg/mL	>1,000 μg/mL	>1,000 μg/mL	> 1000 µg/mL	>500 µg/mL	>500 µg/mL	> 500 µg/mL		MIC (E. coli C291-b1; Escherichia coli, C291B1): > 1000 µg/mL; MIC (Klebisiella spp.): > 1250 µg/mL; MIC (K. pneumoniae BARB 105; Klebsiella pneumoniae, BARB105): > 1000 µg/mL; MIC ([1]; Pseudomonas aeruginosa): > 1000 µg/mL
	O=C1OC2(c3cc(I)c(O)c(I)c3Oc3c2cc(I)c(O)c3I)c2c(Cl)c(Cl)c(Cl)c(Cl)c21 [RB, Rose Bengal]	>254 ^* μg/mL	3.2 µg/mL (≈ 3.29 µM)	>1,272 ^* μg/mL	>254 ^* μg/mL	>254 ^* μg/mL	25.4 µg/mL (≈ 26.1 µM)	3.2 µg/mL (≈ 3.29 µM)	0.4 µg/mL (≈ 0.411 µM)	127.2 µg/mL (≈ 131 µM)	80.6 µg/mL (≈ 82.8 µM)		254 µg/mL (≈ 261 µM)	17 µg/mL (≈ 17.5 µM)		>254 ^* μg/mL	MIC (E. coli NR698): 4.5 µg/mL (≈ 4.62 µM); MIC (E. coli MC4100; E. coli MC4100, Addition None): >1,272 ^* μg/mL; MIC (E. coli MC4100; E. coli MC4100, NAB7061 4 μg/mL): 2.0 µg/mL (≈ 2.05 µM); MIC (E. coli MC4100; E. coli MC4100, PMBN 25 μg/mL): 15.9 µg/mL (≈ 16.3 µM); MIC ([2]; Shigella flexneri ATCC12022, NAB7061 4 μg/mL): 1.6 µg/mL (≈ 1.64 µM); MIC ([2]; Shigella flexneri ATCC12022, PMBN 25 μg/mL): 7.5 µg/mL (≈ 7.7 µM); MIC (E. coli C291-b1; E. coli C291-b1, Addition None): >1,272 ^* μg/mL; MIC (K. pneumoniae BARB 105; K. pneumoniae BARB 105, Addition None): >1,272 ^* μg/mL; MIC ([1]; P. aeruginosa T15464 (MDR), Addition None): >1,272 ^* μg/mL; MIC (A. baumanii ATCC9955; A. baumanii ATCC9955, Addition None): >1,272 ^* μg/mL; MIC (S. typhimurium SL1344; S. typhimurium SL1344, Addition None): >1,272 ^* μg/mL; IC50 (H+-ATPase): 60 µM; IC50 (SpuB ATPase): > 200 µM; IC50 (PaSecA): 1000 nM
	CN[C@H](CC(C)C)C(=O)N[C@H]1C(=O)N[C@@H](CC(N)=O)C(=O)N[C@H]2C(=O)N[C@H]3C(=O)N[C@H](C(=O)N[C@H](C(=O)O)c4cc(O)cc(O)c4-c4cc3ccc4O)[C@H](O)c3ccc(c(Cl)c3)Oc3cc2cc(c3O[C@@H]2O[C@H](CO)[C@@H](O)[C@H](O)[C@H]2O[C@H]2C[C@](C)(N)[C@H](O)[C@H](C)O2)Oc2ccc(cc2Cl)[C@H]1O [Vancomycin]			1000 µg/mL (≈ 690 µM)	250 µg/mL (≈ 173 µM)					250 µg/mL (≈ 173 µM)	250 µg/mL (≈ 173 µM)	250 µg/mL (≈ 173 µM)	>250 µg/mL		> 250 µg/mL	250 µg/mL (≈ 173 µM)	MIC (E. coli MC4100; Escherichia coli, MC4100, E. coli MC4100, Addition None): 250 µg/mL (≈ 173 µM); MIC (E. coli MC4100; Escherichia coli, MC4100, E. coli MC4100, PMBN 25 μg/mL): 31.3 µg/mL (≈ 21.6 µM); MIC ([2]; Shigella flexneri, ATCC12022, Shigella flexneri ATCC12022, Addition None): > 250 µg/mL; MIC ([2]; Shigella flexneri, ATCC12022, Shigella flexneri ATCC12022, NAB7061 4 μg/mL): 250 µg/mL (≈ 173 µM); MIC ([2]; Shigella flexneri, ATCC12022, Shigella flexneri ATCC12022, PMBN 25 μg/mL): 62.5 µg/mL (≈ 43.1 µM); MIC (E. coli C291-b1; Escherichia coli, C291B1, E. coli C291-b1, Addition None): > 250 µg/mL; MIC (E. coli C291-b1; Escherichia coli, C291B1, E. coli C291-b1, NAB7061 4 μg/mL): 125 µg/mL (≈ 86.3 µM); MIC (E. coli C291-b1; Escherichia coli, C291B1, E. coli C291-b1, PMBN 25 μg/mL): 31 µg/mL (≈ 21.4 µM); MIC (K. pneumoniae BARB 105; Klebsiella pneumoniae, BARB105, K. pneumoniae BARB 105, Addition None): > 1000 µg/mL; MIC (K. pneumoniae BARB 105; Klebsiella pneumoniae, BARB105, K. pneumoniae BARB 105, NAB7061 4 μg/mL): 1000 µg/mL (≈ 690 µM); MIC (K. pneumoniae BARB 105; Klebsiella pneumoniae, BARB105, K. pneumoniae BARB 105, PMBN 25 μg/mL): 500 µg/mL (≈ 345 µM); MIC ([1]; Pseudomonas aeruginosa, P. aeruginosa T15464 (MDR), Addition None): > 1000 µg/mL; MIC ([1]; Pseudomonas aeruginosa, P. aeruginosa T15464 (MDR), NAB7061 4 μg/mL): > 1000 µg/mL; MIC ([1]; Pseudomonas aeruginosa, P. aeruginosa T15464 (MDR), PMBN 3 μg/mL): 31 µg/mL (≈ 21.4 µM); MIC ([1]; Pseudomonas aeruginosa, read-out: MIC100, clinical MDR P. aeruginosa strain T15464): > 1000 µg/mL
> 1000 µg/mL	CC[C@H]1OC(=O)[C@H](C)[C@@H](O[C@H]2C[C@@](C)(OC)[C@@H](O)[C@H](C)O2)[C@H](C)[C@@H](O[C@@H]2O[C@H](C)C[C@H](N(C)C)[C@H]2O)[C@](C)(O)C[C@@H](C)C(=O)[C@H](C)[C@@H](O)[C@]1(C)O [erythromycin]																
